Reference: ChEMBL document CHEMBL2029236, “Tubulin binding, protein-bound conformation in solution, and antimitotic cellular profiling of noscapine and its derivatives” (J Med Chem, 2012)
Activity calls are given as the source filed them. The calls are words filed in the database; no cut-off is given here.

Key:
SNU-398 [1] = assay: Antiproliferative activity against human SNU398 cells; assay type: functional, cell-based
Summary of the method: (§1)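 Cell viability assay in hepatocellular carcinoma cell lines; IC50 values derived from concentration–response data and reported in nM.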

[2] = Antiproliferative activity against human PLC/PRF/5 cells; assay type: functional, cell-based; summary of the method: as §1
SMMC-7721 = assay: Antiproliferative activity against human SMMC7721 after 72 hrs by CellTiter Glo assay; assay type: functional, cell-based; settings: SMMC-7721, 72 h; summary of the method: as §1
[3] = Antiproliferative activity against human MHCC97H after 72 hrs by CellTiter Glo assay; assay type: functional; summary of the method: as §1
Bel-7402 = assay: Antiproliferative activity against human Bel7402 after 72 hrs by CellTiter Glo assay; assay type: functional, cell-based; settings: Bel-7402, 72 h; summary of the method: as §1
[4] = Antiproliferative activity against human Hep3B after 72 hrs by CellTiter Glo assay; assay type: functional, Hep 3B2; summary of the method: as §1
HepG2 = assay: Antiproliferative activity against human HepG2 after 72 hrs by CellTiter Glo assay; assay type: functional, cell-based; settings: HepG2, 72 h; summary of the method: as §1
Huh-7 = assay: Antiproliferative activity against human HuH7 after 72 hrs by CellTiter Glo assay; assay type: functional, cell-based; settings: Huh-7, 72 h; summary of the method: as §1
[5] = Antiproliferative activity against human JHH2 after 72 hrs by CellTiter Glo assay; assay type: functional; summary of the method: as §1
[6] = Antiproliferative activity against human JHH4 after 72 hrs by CellTiter Glo assay; assay type: functional; summary of the method: as §1
[7] = Antiproliferative activity against human PLC/PRF/5 after 72 hrs by CellTiter Glo assay; assay type: functional; settings: PLC-PRF-5, 72 h; summary of the method: as §1
[8] = Antiproliferative activity against human SNU182 after 72 hrs by CellTiter Glo assay; assay type: functional, cell-based; settings: SNU-182, 72 h; summary of the method: as §1
SNU-387 = assay: Antiproliferative activity against human SNU387 after 72 hrs by CellTiter Glo assay; assay type: functional, cell-based; settings: SNU-387, 72 h; summary of the method: as §1
SNU-398 [9] = assay: Antiproliferative activity against human SNU398 after 72 hrs by CellTiter Glo assay; assay type: functional, cell-based; settings: SNU-398, 72 h; summary of the method: as §1
SNU-423 = assay: Antiproliferative activity against human SNU423 after 72 hrs by CellTiter Glo assay; assay type: functional, cell-based; settings: SNU-423, 72 h; summary of the method: as §1
SNU-449 = assay: Antiproliferative activity against human SNU449 after 72 hrs by CellTiter Glo assay; assay type: functional, cell-based; settings: SNU-449, 72 h; summary of the method: as §1
SNU-475 = assay: Antiproliferative activity against human SNU475 after 72 hrs by CellTiter Glo assay; assay type: functional, cell-based; settings: SNU-475, 72 h; summary of the method: as §1
SNU-398 [10] = assay: Cell cycle arrest in human SNU398 cells assessed as accumulation at G1 phase after 24 hrs by FACS analysis (reference value: 55.8%); assay type: functional
SNU-398 [11] = assay: Cell cycle arrest in human SNU398 cells assessed as accumulation at G2 phase after 24 hrs by FACS analysis (reference value: 38.2%); assay type: functional
SNU-398 [12] = assay: Cell cycle arrest in human SNU398 cells assessed as accumulation at sub-G1 phase after 24 hrs by FACS analysis (reference value: 1.2%); assay type: functional
[13] = Cell cycle arrest in human PLC/PRF/5 cells assessed as accumulation at G1 phase after 24 hrs by FACS analysis (reference value: 66.8%); assay type: functional, cell-based
[14] = Cell cycle arrest in human PLC/PRF/5 cells assessed as accumulation at G2 phase after 24 hrs by FACS analysis (reference value: 26.1%); assay type: functional, cell-based
[15] = Cell cycle arrest in human PLC/PRF/5 cells assessed as accumulation at sub-G1 phase after 24 hrs by FACS analysis (reference value: 1.4%); assay type: functional, cell-based
Bos taurus [16] = organism: Bos taurus; assay: Binding affinity to calf brain tubulin assessed as increase in fluorescence at 10 uM by fluorometry relative to control
Summary of the method: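 Fluorescence emission spectra of 10 μM ligand with and without 10 μM tubulin in 10 mM sodium phosphate, 0.1 mM GTP, pH 7.0, 25 °C. Emission intensity (425 nm maximum) and anisotropy were compared between bound and unbound ligand.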

Bos taurus [17] = organism: Bos taurus; assay: Binding affinity to calf brain tubulin alpha/beta heterodimer assessed as increase in proton signal at […] by STD NMR analysis
Summary of the method: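 STD NMR with freshly prepared tubulin α/β heterodimer. Ligand:protein molar ratio 30:1 ([…], […]). Read-out: enhancement of ligand proton signals in STD spectra versus an off-resonance reference spectrum acquired without protein irradiation.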

[18] = Antiproliferative activity against human JHH7 after 72 hrs by CellTiter Glo assay; assay type: functional; summary of the method: as §1
SNU-398 [19] = assay: Cell cycle arrest in human SNU398 cells assessed as accumulation at G1 phase at 2 uM after 24 hrs by FACS analysis (reference value: 55.8%); assay type: functional
SNU-398 [20] = assay: Cell cycle arrest in human SNU398 cells assessed as accumulation at G2 phase at 2 uM after 24 hrs by FACS analysis (reference value: 38.2%); assay type: functional
SNU-398 [21] = assay: Cell cycle arrest in human SNU398 cells assessed as accumulation at sub-G1 phase at 2 uM after 24 hrs by FACS analysis (reference value: 1.2%); assay type: functional
[22] = Cell cycle arrest in human PLC/PRF/5 cells assessed as accumulation at G1 phase at 2 uM after 24 hrs by FACS analysis (reference value: 66.8%); assay type: functional, cell-based
[23] = Cell cycle arrest in human PLC/PRF/5 cells assessed as accumulation at G2 phase at 2 uM after 24 hrs by FACS analysis (reference value: 26.1%); assay type: functional, cell-based
[24] = Cell cycle arrest in human PLC/PRF/5 cells assessed as accumulation at sub-G1 phase at 2 uM after 24 hrs by FACS analysis (reference value: 1.4%); assay type: functional, cell-based
SNU-398 [25] = assay: Cell cycle arrest in human SNU398 cells assessed as accumulation at G1 phase at 100 nM after 24 hrs by FACS analysis (reference value: 55.8%); assay type: functional
SNU-398 [26] = assay: Cell cycle arrest in human SNU398 cells assessed as accumulation at G2 phase at 100 nM after 24 hrs by FACS analysis (reference value: 38.2%); assay type: functional
SNU-398 [27] = assay: Cell cycle arrest in human SNU398 cells assessed as accumulation at sub-G1 phase at 100 nM after 24 hrs by FACS analysis (reference value: 1.2%); assay type: functional
[28] = Cell cycle arrest in human PLC/PRF/5 cells assessed as accumulation at G1 phase at 100 nM after 24 hrs by FACS analysis (reference value: 66.8%); assay type: functional, cell-based
[29] = Cell cycle arrest in human PLC/PRF/5 cells assessed as accumulation at G2 phase at 100 nM after 24 hrs by FACS analysis (reference value: 26.1%); assay type: functional, cell-based
[30] = Cell cycle arrest in human PLC/PRF/5 cells assessed as accumulation at sub-G1 phase at 100 nM after 24 hrs by FACS analysis (reference value: 1.4%); assay type: functional, cell-based

## CC(=O)O[C@@]12CO[C@@H]1C[C@H](O)[C@@]1(C)C(=O)[C@H](O)C3=C(C)[C@@H](OC(=O)[C@H](O)[C@@H](NC(=O)OC(C)(C)C)c4ccccc4)C[C@@](O)([C@@H](OC(=O)c4ccccc4)[C@H]21)C3(C)C.O.O.O [DOCETAXEL]
SNU-398 [1]
  IC50: 16.6 nM
[2]
  IC50: 12 nM
SMMC-7721
  IC50: 2 nM
[3]
  IC50: 22.4 nM
Bel-7402
  IC50: 1.9 nM
[4]
  IC50: 38.2 nM
HepG2
  IC50: > 100 nM
Huh-7
  IC50: 12.1 nM
[5]
  IC50: > 100 nM
[6]
  IC50: 14.1 nM
[7]
  IC50: 16.7 nM
[8]
  IC50: 39.2 nM
SNU-387
  IC50: 4.3 nM
SNU-398 [9]
  IC50: 17.6 nM
SNU-423
  IC50: 10.8 nM
SNU-449
  IC50: > 100 nM
SNU-475
  IC50: 20.5 nM
SNU-398 [10]
  Activity: 12.7%
SNU-398 [11]
  Activity: 72.2%
SNU-398 [12]
  Activity: 9.3%
[13]
  Activity: 11.2%
[14]
  Activity: 64.4%
[15]
  Activity: 16.8%

## COc1ccc2c(c1OC)C(=O)O[C@@H]2[C@H]1c2c(cc3c(c2OC)OCO3)CCN1C [NOSCAPINE]
Bos taurus [16]
  Activity: inactive
Bos taurus [17]
  inhibition: Active
SNU-398 [1]
  IC50: > 2000 nM
[2]
  IC50: > 2000 nM
SMMC-7721
  IC50: > 1000 nM
[3]
  IC50: > 1000 nM
Bel-7402
  IC50: > 1000 nM
[4]
  IC50: > 1000 nM
HepG2
  IC50: > 1000 nM
Huh-7
  IC50: > 1000 nM
[5]
  IC50: > 1000 nM
[6]
  IC50: > 1000 nM
[18]
  IC50: > 1000 nM
[7]
  IC50: > 1000 nM
[8]
  IC50: > 1000 nM
SNU-387
  IC50: > 1000 nM
SNU-398 [9]
  IC50: > 1000 nM
SNU-423
  IC50: > 1000 nM
SNU-449
  IC50: > 1000 nM
SNU-475
  IC50: > 1000 nM
SNU-398 [19]
  Activity: 66%
SNU-398 [20]
  Activity: 30.3%
SNU-398 [21]
  Activity: 1%
[22]
  Activity: 65.5%
[23]
  Activity: 27.1%
[24]
  Activity: 1.5%

## C/C(=C\c1csc(C)n1)[C@@H]1C[C@@H]2O[C@]2(C)CCC[C@H](C)[C@H](O)[C@@H](C)C(=O)C(C)(C)[C@@H](O)CC(=O)O1 [PATUPILONE]
SNU-398 [1]
  IC50: 5 nM
[2]
  IC50: 3.8 nM
SMMC-7721
  IC50: 2.3 nM
[3]
  IC50: 6.7 nM
Bel-7402
  IC50: 0.9 nM
[4]
  IC50: > 100 nM
HepG2
  IC50: 44.7 nM
Huh-7
  IC50: 4.5 nM
[5]
  IC50: 61.3 nM
[6]
  IC50: 1.8 nM
[18]
  IC50: 14.8 nM
[7]
  IC50: 12.7 nM
[8]
  IC50: 22.3 nM
SNU-387
  IC50: 20 nM
SNU-398 [9]
  IC50: 2.9 nM
SNU-423
  IC50: 10.3 nM
SNU-449
  IC50: 19.9 nM
SNU-475
  IC50: 11.6 nM
SNU-398 [25]
  Activity: 13.7%
SNU-398 [26]
  Activity: 70.1%
SNU-398 [27]
  Activity: 11.8%
[28]
  Activity: 5.4%
[29]
  Activity: 56.3%
[30]
  Activity: 5.1%

## CC[C@]1(O)C[C@H]2CN(CCc3c([nH]c4ccccc34)[C@@](C(=O)OC)(c3cc4c(cc3OC)N(C=O)[C@H]3[C@@](O)(C(=O)OC)[C@H](OC(C)=O)[C@]5(CC)C=CCN6CC[C@]43[C@@H]65)C2)C1 [VINCRISTINE]
SNU-398 [1]
  IC50: 46.7 nM
[2]
  IC50: 12.7 nM
SMMC-7721
  IC50: 6.5 nM
[3]
  IC50: 21.2 nM
Bel-7402
  IC50: 4.2 nM
[4]
  IC50: > 100 nM
HepG2
  IC50: > 100 nM
Huh-7
  IC50: 20 nM
[5]
  IC50: > 100 nM
[6]
  IC50: 7.2 nM
[18]
  IC50: 28.2 nM
[7]
  IC50: 22.1 nM
[8]
  IC50: 35.9 nM
SNU-387
  IC50: 40.9 nM
SNU-398 [9]
  IC50: < 0.13 nM
SNU-423
  IC50: 18.4 nM
SNU-449
  IC50: > 100 nM
SNU-475
  IC50: 29.3 nM
SNU-398 [10]
  Activity: 17.1%
SNU-398 [11]
  Activity: 64.5%
[13]
  Activity: 12.2%
[14]
  Activity: 68.4%
[15]
  Activity: 11.8%
